These results are taken from ChEMBL document CHEMBL5678802, “Small-molecule p21-activated kinase inhibitor PF-3758309 is a potent inhibitor of oncogenic signaling and tumor growth” (Proc Natl Acad Sci U S A, 2010).

Calls of active or inactive are those of the source. The calls are words filed in the database; no cut-off is given here.

For one data set, the system named is NCI-H2087. Nature of the data set: Inhibition of anchorage independent cell growth in human NCI-H2087 cells incubated for 6 days by Alamar blue reagent based fluorescence plate reader analysis. The data set is classed as functional. As to conditions: NCI-H2087, 144 h. On the technique in general: Resazurin is reduced to fluorescent resorufin, in cell work by metabolically active cells.

Data set [1] can be described thus: Drug concentration in nude mouse plasma xenografted with human HCT-116 cells at 0.12 mg/kg administered via pump for 9 days by LC-MS/MS analysis. The data set is classed as ADME, organism-based. As to conditions: time 9 day.
The next data set concerns NCI-H1993. Nature of the data set: Inhibition of anchorage independent cell growth in human NCI-H1993 cells incubated for 6 days by Alamar blue reagent based fluorescence plate reader analysis. The data set is classed as functional. As to conditions: NCI-H1993, 144 h.
In data set [2] the target is T1, Receptor-type tyrosine-protein kinase FLT3 (Homo sapiens, UniProt P36888).
T1 sequence (P36888 whole entry): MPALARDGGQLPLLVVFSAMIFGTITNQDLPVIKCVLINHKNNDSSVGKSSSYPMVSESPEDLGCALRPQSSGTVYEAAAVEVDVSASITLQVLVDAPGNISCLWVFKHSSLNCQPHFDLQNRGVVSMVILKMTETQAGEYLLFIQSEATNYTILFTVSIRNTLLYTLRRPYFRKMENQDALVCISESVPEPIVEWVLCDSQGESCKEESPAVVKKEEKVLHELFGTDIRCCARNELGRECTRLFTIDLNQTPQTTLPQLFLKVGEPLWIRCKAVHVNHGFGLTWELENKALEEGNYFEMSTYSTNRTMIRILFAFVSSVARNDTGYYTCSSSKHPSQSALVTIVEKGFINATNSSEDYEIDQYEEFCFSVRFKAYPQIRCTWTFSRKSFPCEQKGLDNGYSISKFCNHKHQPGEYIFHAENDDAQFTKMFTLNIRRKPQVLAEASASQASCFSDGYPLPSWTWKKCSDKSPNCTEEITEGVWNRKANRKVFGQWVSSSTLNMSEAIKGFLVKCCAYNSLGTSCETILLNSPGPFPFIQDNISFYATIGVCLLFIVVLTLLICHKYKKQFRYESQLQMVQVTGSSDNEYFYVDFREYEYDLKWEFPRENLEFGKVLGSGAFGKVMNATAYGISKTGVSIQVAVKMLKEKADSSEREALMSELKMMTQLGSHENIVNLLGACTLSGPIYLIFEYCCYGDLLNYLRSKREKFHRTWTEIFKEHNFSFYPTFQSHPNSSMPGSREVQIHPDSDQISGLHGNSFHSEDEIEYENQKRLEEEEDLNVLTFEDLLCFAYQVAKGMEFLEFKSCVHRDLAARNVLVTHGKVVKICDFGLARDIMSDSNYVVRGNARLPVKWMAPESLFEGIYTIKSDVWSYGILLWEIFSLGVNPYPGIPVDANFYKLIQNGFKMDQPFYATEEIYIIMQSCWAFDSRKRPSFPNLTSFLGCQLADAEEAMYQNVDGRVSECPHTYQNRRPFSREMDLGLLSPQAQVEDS
The data set can be described thus: Inhibition of human FLT3 assessed as inhibition constant in presence of ATP.

In the next data set the test system is NCI-H1838. The data set can be described thus: Antiproliferative activity against human NCI-H1838 cells assessed as inhibition of cell proliferation incubated for 3 days by CellTiter-Glo Luminescent Cell Viability Assay. The class given is functional, cell-based. The note with it: NCI-H1838, 72 h. The method, boiled down: (§1)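 Cells of each line were plated in 384-well plates on day 1 and exposed to compound from day 2 for 3 days. On day 5 all medium was aspirated. Viable cell number was read by CellTiter-Glo luminescence, which quantifies cellular ATP.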
Background: In ATP-based viability assays light output follows the ATP content of the culture.

The subject of data set [3] is HCT-116. Nature of the data set: Antitumor activity against human HCT-116 cells xenografted in nude mouse assessed as tumor growth inhibition at 3.3 mg/kg administered via pump for 9 days relative to control. The data set is classed as functional. The note with it: HCT-116, 216 h, time 9 day, read-out: TGI. On the technique in general: Xenograft models place foreign cells or tissue in a host animal.

For a further data set, the system named is RKO. The data set can be described thus: Antiproliferative activity against human RKO cells assessed as inhibition of cell proliferation incubated for 3 days by CellTiter-Glo Luminescent Cell Viability Assay. The data set is classed as functional, cell-based. The note with it: 72 h. The method in brief: as §1
Data set [4] relates to HCT-116. Nature of the data set: Antitumor activity against human HCT-116 cells xenografted in nude mouse assessed as reduction in PKCalpha phosphorylation at S569 residue at 15 to 150 mg/kg/day administered via pump for 18 hrs by Reverse-Phase protein array analysis. The class given is functional, organism-based. As to conditions: dose 15-150 mg/kg/day.
The next data set has as its system NCI-H1755. The data set can be described thus: Antiproliferative activity against human NCI-H1755 cells assessed as inhibition of cell proliferation incubated for 3 days by CellTiter-Glo Luminescent Cell Viability Assay. The data set is classed as functional, cell-based. The note with it: NCI-H1755, 72 h. The method in brief:
as §1

The next data set relates to MDA-MB-436. Nature of the data set: Antiproliferative activity against human MDA-MB-436 cells assessed as inhibition of cell proliferation incubated for 3 days by CellTiter-Glo Luminescent Cell Viability Assay. The data set is classed as functional, cell-based. The note with it: MDA-MB-436, 72 h. The method in brief: (§2)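 Cancer cell lines seeded in 384-well plates on day 1; compound added on day 2 and left for 3 days. On day 5 all medium was aspirated, and viable cells were quantified by CellTiter-Glo luminescence, which measures cellular ATP. Dose-dependent effects on proliferation were determined.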

The subject of another data set is HCC70. The data set can be described thus: Antiproliferative activity against human HCC70 cells assessed as inhibition of cell proliferation incubated for 3 days by CellTiter-Glo Luminescent Cell Viability Assay. The data set is classed as functional, cell-based. As to conditions: HCC70, 72 h. The method, boiled down: as §2
Data set [5] deals with Proto-oncogene tyrosine-protein kinase Src (Homo sapiens, UniProt P12931). The data set can be described thus: Inhibition of human SRC in presence of ATP by cellular assay.
Chain of Proto-oncogene tyrosine-protein kinase Src (P12931 2-536 limits assumed): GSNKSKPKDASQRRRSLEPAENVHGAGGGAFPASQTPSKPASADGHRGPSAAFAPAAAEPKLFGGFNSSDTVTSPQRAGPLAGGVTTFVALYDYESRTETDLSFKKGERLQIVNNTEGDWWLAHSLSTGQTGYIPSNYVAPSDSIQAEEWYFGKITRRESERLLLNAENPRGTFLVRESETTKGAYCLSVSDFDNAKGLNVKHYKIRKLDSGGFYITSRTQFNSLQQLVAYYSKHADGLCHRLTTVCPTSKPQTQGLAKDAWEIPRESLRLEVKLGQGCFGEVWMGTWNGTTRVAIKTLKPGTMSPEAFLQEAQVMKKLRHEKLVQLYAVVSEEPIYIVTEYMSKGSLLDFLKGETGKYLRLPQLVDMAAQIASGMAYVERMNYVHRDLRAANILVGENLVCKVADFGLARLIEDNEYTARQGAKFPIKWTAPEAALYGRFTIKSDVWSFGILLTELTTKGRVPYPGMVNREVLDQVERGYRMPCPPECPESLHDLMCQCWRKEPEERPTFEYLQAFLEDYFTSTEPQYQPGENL
A further data set deals with COLO 320DM. Nature of the data set: Inhibition of anchorage independent cell growth in human COLO 320DM cells incubated for 6 days by Alamar blue reagent based fluorescence plate reader analysis. The class given is functional. As to conditions: 144 h.
Another data set relates to NCI-H2170. Nature of the data set: Inhibition of anchorage independent cell growth in human NCI-H2170 cells incubated for 6 days by Alamar blue reagent based fluorescence plate reader analysis. The class given is functional. The note with it: NCI-H2170, 144 h.
In the next data set the test system is HEK293. Nature of the data set: Inhibition of YFP/YFP variant coding sequence fused Mnk1/p38alpha (unknown origin) expressed in HEK293 cells incubated for 8 to 24 hrs by fluorescence based analysis. The class given is cell-based. As to conditions: Homo sapiens, time 8-24 hrs.
A short description of data set [6]: Antiproliferative activity against human 184A1 cells assessed as inhibition of cell proliferation incubated for 3 days by CellTiter-Glo Luminescent Cell Viability Assay. The data set is classed as functional, cell-based. The note with it: 184A1, 72 h. The method in brief:
as §2

Data set [7] addresses Protein kinase C gamma type (Homo sapiens, UniProt P05129). Nature of the data set: Inhibition of human PKCgamma in presence of ATP relative to control. As to conditions: concentration not given here.
In data set [8] the test system is HCT-116. Nature of the data set: Induction of cell cycle arrest in human HCT-116 cells assessed as accumulation of cells at G0/G1 phase at 100 nM measured after 48 hrs by fluorescence activated cell sorter analysis (reference value: 50.74%). The data set is classed as functional.
For a further data set, the system named is M24met. The data set can be described thus: Antitumor activity against human M24met cells xenografted in nude mouse assessed as tumor growth inhibition at 25 mg/kg, po administered once daily for 9 to 18 days relative to control. The class given is functional. The note with it: time 9-18 day, read-out: TGI.
The next data set has as its system NCI-H647. The data set can be described thus: Antiproliferative activity against human NCI-H647 cells assessed as inhibition of cell proliferation incubated for 3 days by CellTiter-Glo Luminescent Cell Viability Assay. The data set is classed as functional, cell-based. The note with it: NCI-H647, 72 h. The method in brief:
as §1

A further data set concerns Panc1005. The data set can be described thus: Antiproliferative activity against human Panc1005 cells assessed as inhibition of cell proliferation incubated for 3 days by CellTiter-Glo Luminescent Cell Viability Assay. The data set is classed as functional, cell-based. As to conditions: Panc1005, 72 h. The method, boiled down:
as §1

For orientation: IC50 means the point on the concentration scale where inhibition reaches its midpoint. Usually Ki stands for the dissociation constant of the complex between target and ligand, obtained from inhibition or displacement. For orientation: inhibition means the relative decrease from the control value, in per cent.

With `Cc1nc(Nc2n[nH]c3c2CN(C(=O)N[C@H](CN(C)C)c2ccccc2)C3(C)C)c2sccc2n1` [PF-03758309], the IC50 in the data set with NCI-H2087 came to 1.36 nM; in the data set with NCI-H1993 it was 11.9 nM; with NCI-H1838, 5.5 nM; in the data set with RKO, 1.8 nM; in the data set with NCI-H1755, 15 nM; with MDA-MB-436, 0.79 nM. Besides, the IC50 in the data set with HCC70 worked out at 0.23 nM; in [5], 2210 nM; in the data set on COLO 320DM it was 373 nM; with NCI-H2170 it was 6.04 nM; in [6], 0.83 nM; in the data set with NCI-H647 it was 36 nM. For the same compound, the IC50 in the data set on Panc1005 turned out to be 67 nM. The compound further had a concentration at 216 h in data set [1] of 0.56 ng/mL. Besides, the Ki in [2] was 81 nM. Moreover, in the data set on HCT-116 [3], the inhibition in vivo at 3.3 mg/kg worked out at 114%. The result in the data set with HCT-116 [4] was Active. Besides, in the data set with HEK293, the inhibition entry is “Active”. Also, the inhibition in [7] is 92%. The Activity in the data set with HCT-116 [8] turned out to be 49.41%. For the same compound, the inhibition in vivo at 25 mg/kg with M24met is 85%.
